Bioassay records: PubChem, several laboratories
Hits are enriched below; roughly 4.1% of the tested compounds scored in any of these assays.
TAG inh: triacylglycerol accumulation inhibition | H9c2 cells, Nile Red lipid (TAG) fluorescence; cells loaded with 200 µM oleic acid | inhibition, % at 12.5 µM | 230,000 compounds, 0.66% hits;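 active = pattern-corrected inhibition of lipid staining of at least 50% with the nuclear-stain viability signal not falling by more than 50%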
Tb MetRS inh: blocks T. brucei methionyl-tRNA synthetase activity; purified T. brucei MetRS, ATP depletion, Kinase-Glo luminescence; inhibition, % at 11.9 µM; 360,000 compounds, 0.4% hits; AID 624268;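 active = inhibition above a per-plate cutoff of the control wells' mean inhibition plus 3 SD, cut at about 5.5% in these data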
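System: purified T. brucei MetRS enzyme / Detection: Kinase-Glo luciferase luminescence reporting remaining unconsumed ATP / Medium: HEPES buffer with MgCl2, KCl, DTT, spermine, BSA, pyrophosphatase / Replication: singlicate, one well per compound / Evaluation: percent inhibition relative to median high and low control wells / Schedule: 2 h aminoacylation at 25 °C after 15 min preincubation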
SMARCA2 activ: activators of SMARCA2 function; activation, % at 9.1 µM; MG213 cells, MMTV-luciferase reporter, dexamethasone, overnight; 370,000 compounds, 1% hits; AID 652017; in the data active = activation above about 7.8%
Efflux pump mplx: inhibitors of Candida antifungal efflux pumps expressed in yeast. S. cerevisiae Candida pump triplex, Nile Red efflux. inhibition, % at 10 µM. 330,000 compounds, 0.44% hits. AID 485275;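 active = plate passing quality check with inhibition over a set limit, or well fluorescence over plate mean plus 4 SD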;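 also: Nile Red retained in pooled yeast measured as flow cytometry median fluorescence; higher means more Nile Red kept so more efflux inhibition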
AHR activator: human AHR activation; P35869; AHR-responsive luciferase reporter cells, luminescence; activation, % at 5 µM; 320,000 compounds, 2.5% hits; AID 2796; in the data active = activation above about 47%
Target sequence (P35869 whole entry, looked up): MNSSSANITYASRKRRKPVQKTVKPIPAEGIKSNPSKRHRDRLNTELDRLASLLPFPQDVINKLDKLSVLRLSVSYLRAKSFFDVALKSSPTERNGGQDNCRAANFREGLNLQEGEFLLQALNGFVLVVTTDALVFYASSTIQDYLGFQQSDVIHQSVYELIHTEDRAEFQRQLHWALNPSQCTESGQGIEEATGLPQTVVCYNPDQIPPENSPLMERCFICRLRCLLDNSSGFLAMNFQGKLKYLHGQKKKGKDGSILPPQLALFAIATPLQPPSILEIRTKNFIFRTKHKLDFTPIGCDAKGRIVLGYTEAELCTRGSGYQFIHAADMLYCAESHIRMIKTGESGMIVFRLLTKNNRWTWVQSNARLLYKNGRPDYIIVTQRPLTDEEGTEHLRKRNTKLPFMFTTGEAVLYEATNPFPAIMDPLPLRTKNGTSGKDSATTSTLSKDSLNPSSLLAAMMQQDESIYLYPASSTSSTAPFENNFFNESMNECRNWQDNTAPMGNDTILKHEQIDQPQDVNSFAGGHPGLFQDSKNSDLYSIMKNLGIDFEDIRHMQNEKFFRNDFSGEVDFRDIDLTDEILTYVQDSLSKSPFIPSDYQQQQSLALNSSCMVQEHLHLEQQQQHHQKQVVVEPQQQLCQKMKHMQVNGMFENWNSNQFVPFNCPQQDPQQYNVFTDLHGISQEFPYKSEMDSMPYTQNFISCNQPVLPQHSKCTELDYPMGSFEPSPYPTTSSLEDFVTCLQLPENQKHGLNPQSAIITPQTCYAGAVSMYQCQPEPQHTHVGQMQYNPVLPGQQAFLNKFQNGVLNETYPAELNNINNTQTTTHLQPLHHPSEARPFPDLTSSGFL
SMARCA2 conf: SMARCA2 activation, confirmation screen. shares compounds with SMARCA2 activ. MG213 cells, MMTV-luciferase with dexamethasone, luminescence, overnight; MG213 cells expressing E1A, Rb sequestered; DMSO wells 0%, reference activator 100%. activation, % at 9.1 µM. 3,500 compounds, 30% hits;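 active = activation above its plate's cutoff, the mean activation of tested wells plus 3 SD, cut at about 7.9% in these data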
GAL4-VP16 Luc: activates GAL4-VP16 luciferase, flagging SMARCA2 activator hits; shares compounds with SMARCA2 activ; HEK293 GAL4-VP16 pG5luc reporter, luciferase luminescence; scaled: DMSO wells 0%, SAHA wells 100%; activation, % at 9.1 µM; 3,500 compounds, 41% hits; AID 686939;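 active = activation above the solvent-only control well mean plus 3 SD, averaged across control plates, cut at about 5.2% in these data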
Of the large screens only hits and unclear results are named; the others gave an inactive call (follow-up assays come after a bar, where shown).

Nc1nc2c(ncn2[C@@H]2O[C@H](C(=O)NCCCN3CCCC3=O)[C@@H](O)[C@H]2O)c(=O)[nH]1	none (no result: TAG inh, Tb MetRS inh, Efflux pump mplx, AHR activator)
O=C(OCc1cc(=O)oc2cc(O)ccc12)c1cc(S(=O)(=O)N2CCOCC2)ccc1F	SMARCA2 activ 8.4 | SMARCA2 conf 12 | GAL4-VP16 Luc inactive
CN1OC[C@@H]2CN(C(=O)c3ccc(C#N)cc3)[C@H](c3cccc(Br)c3)C[C@@H]21	none (no result: TAG inh, Tb MetRS inh, Efflux pump mplx, AHR activator)
CC(O)CNc1nc2c(c(=O)n(Cc3ccccc3)c(=O)n2C)n1C (stereo not drawn)	SMARCA2 activ 9.7 (no result: TAG inh) | SMARCA2 conf inactive | GAL4-VP16 Luc inactive
C=CCn1c(SCC(=O)c2ccc(-c3ccccc3)cc2)nnc1-c1ccc(OC)cc1	none (no result: TAG inh, Tb MetRS inh, Efflux pump mplx, AHR activator)
O=S1(=O)c2ccc(Br)cc2OC[C@H](Cc2ccccc2)N1Cc1cn(Cc2ccc(F)cc2)nn1	none (no result: TAG inh, Tb MetRS inh, Efflux pump mplx, AHR activator)
COc1ccc(-c2nc(-c3ccc(C(=O)O)cc3)no2)cc1	SMARCA2 activ 8.4 | SMARCA2 conf 8.4 | GAL4-VP16 Luc 15
CCCCCCCCNc1nc(Cl)nc(NCc2ccco2)n1	SMARCA2 activ 11 (no result: TAG inh) | SMARCA2 conf inactive | GAL4-VP16 Luc inactive
NC(=O)c1ccccc1N/C=C/C(=O)c1ccccc1	SMARCA2 activ 8.0 (no result: TAG inh) | SMARCA2 conf 11 | GAL4-VP16 Luc 9.8
CSc1nc(SCC(=O)NC(c2ccccc2)c2ccccc2)c2c3c(sc2n1)CN(C)CC3	SMARCA2 activ 12 (no result: TAG inh) | SMARCA2 conf inactive | GAL4-VP16 Luc inactive
c1ccc2c(c1)CCN(C1=Nc3cccc4cccc1c34)C2	SMARCA2 activ 12 (no result: Efflux pump mplx, AHR activator) | SMARCA2 conf inactive | GAL4-VP16 Luc inactive
O=C(Nc1ccc(-c2csc(Nc3ccccc3)n2)cc1)c1ccccc1	none
COc1nc(N=C(N)N)nc2ccc(C)cc12	SMARCA2 activ 8.8 (no result: TAG inh, Tb MetRS inh) | SMARCA2 conf 43 | GAL4-VP16 Luc inactive
Cc1ccccc1C(=O)N1CCN(c2ccc(NC(=O)c3ccc([N+](=O)[O-])o3)cc2)CC1	SMARCA2 activ 13 (no result: TAG inh) | SMARCA2 conf inactive | GAL4-VP16 Luc inactive
COC[C@@H]1CCCN1c1cccc2c1S(=O)(=O)N1CC[C@H](C1)O2	none (no result: TAG inh, Tb MetRS inh, Efflux pump mplx, AHR activator)
Nc1c(C(=O)c2ccccc2)sc2c1c(=O)[nH]c(=O)n2-c1ccccc1	none (no result: TAG inh)
COc1cc(C(CC(=O)N2CCCC2)c2c(OC)cc(OC)c3c(-c4ccccc4)cc(=O)oc23)cc(OC)c1OC (stereo not drawn)	none
COc1cccc(-c2noc(-c3cccs3)n2)c1	SMARCA2 activ 9.5, AHR activator 48 | SMARCA2 conf 8.0 | GAL4-VP16 Luc 13
Nc1[nH]c(N=NC(=O)c2ccc(F)cc2)c2ccccc12	none (no result: TAG inh)
COc1cc(-c2ccc(=O)[nH]n2)ccc1OC(F)F	SMARCA2 activ 8.1 | SMARCA2 conf 15 | GAL4-VP16 Luc inactive
Cc1cccc(NC(=O)COC(=O)c2ccccc2-c2nc3ccccc3s2)c1C	none
CCN(CC)c1ccc(Nc2cc3n(c(=O)n2)CCc2cc(OC)c(OC)cc2-3)cc1	SMARCA2 activ 14 (no result: TAG inh) | SMARCA2 conf 18 | GAL4-VP16 Luc inactive
CCCCNC(=O)c1cc2c(=O)n3cccc(C)c3nc2n(Cc2ccncc2)c1=N	SMARCA2 activ 9.7 (no result: TAG inh) | SMARCA2 conf 13 | GAL4-VP16 Luc inactive
CCOc1ccc2c(c1)c1nc3ccccc3nc1n2C	none (no result: TAG inh, AHR activator)
CCn1c(COc2ccc(C)cc2)nnc1SCC(=O)Nc1ccc(C(=O)OC)cc1	none (no result: TAG inh, Tb MetRS inh, Efflux pump mplx, AHR activator)
O=C(OCc1cn(Cc2ccccc2Cl)nn1)N1CCOCC1	none (no result: TAG inh, Tb MetRS inh, Efflux pump mplx, AHR activator)
COc1ccc(NC(=O)CCN2C(=O)c3ccccc3C2=O)c(OC)c1	none (no result: TAG inh)
Cc1ccc(C(=O)CC(C(=O)O)n2ccc(C)n2)cc1 (stereo not drawn)	SMARCA2 activ 8.2 | SMARCA2 conf inactive | GAL4-VP16 Luc inactive
CC(C)=CCC/C(C)=C/COc1ccc2ccc(=O)oc2c1	none (no result: TAG inh)
O=C1Nc2ccccc2C1(c1ccccc1)c1ccccc1	SMARCA2 activ 11 | SMARCA2 conf inactive | GAL4-VP16 Luc inactive
OCc1cn(-c2ccccc2)nc1-c1cc2ccccc2o1	SMARCA2 activ 12 | SMARCA2 conf inactive | GAL4-VP16 Luc 8.6
